Assays:
[1] = target: T1, Prostaglandin E synthase (Homo sapiens) (UniProt O14684); assay: Inhibition of recombinant human mPGES-1 expressed in CHO cells assessed as reduction in PGE2 formation at 1 uM using PGH2 a substrate preincubated for 10 mins followed by substrate addition measured after 1 min relative to control; format: cell-based
T1 sequence (whole entry): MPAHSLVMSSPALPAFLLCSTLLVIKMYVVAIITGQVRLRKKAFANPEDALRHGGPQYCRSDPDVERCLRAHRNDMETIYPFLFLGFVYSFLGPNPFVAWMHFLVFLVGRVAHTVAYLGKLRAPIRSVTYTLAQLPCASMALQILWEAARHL
How it was run: (§1)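 mPGES-1 enzyme inhibition. % inhibition values are means of two experiments in duplicate. IC50 values were derived from graphs of at least two experiments in duplicate.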

[2] = Metabolic stability in rat liver microsomes assessed as parent compound remaining at 1 uM after 60 mins in presence of NADPH by LC/MS/MS analysis; format: ADME, microsome; settings: read-out: Stability
How it was run: (§2)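 Compound at 1.0 µM was incubated with liver microsomes (1.0 mg/mL protein) at 37 °C for 60 min. Samples were analysed by LC/MS/MS as % parent remaining. Run in triplicate.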

[3] = target: Prostaglandin G/H synthase 1 (Homo sapiens, UniProt P23219); assay: Inhibition of COX1 in human U937 cells assessed as decrease in PGE2 release using arachidonic acid as substrate preincubated for 15 mins followed by arachidonic acid addition measured after 5 mins; format: cell-based
Prostaglandin G/H synthase 1, sequence (P23219 whole entry): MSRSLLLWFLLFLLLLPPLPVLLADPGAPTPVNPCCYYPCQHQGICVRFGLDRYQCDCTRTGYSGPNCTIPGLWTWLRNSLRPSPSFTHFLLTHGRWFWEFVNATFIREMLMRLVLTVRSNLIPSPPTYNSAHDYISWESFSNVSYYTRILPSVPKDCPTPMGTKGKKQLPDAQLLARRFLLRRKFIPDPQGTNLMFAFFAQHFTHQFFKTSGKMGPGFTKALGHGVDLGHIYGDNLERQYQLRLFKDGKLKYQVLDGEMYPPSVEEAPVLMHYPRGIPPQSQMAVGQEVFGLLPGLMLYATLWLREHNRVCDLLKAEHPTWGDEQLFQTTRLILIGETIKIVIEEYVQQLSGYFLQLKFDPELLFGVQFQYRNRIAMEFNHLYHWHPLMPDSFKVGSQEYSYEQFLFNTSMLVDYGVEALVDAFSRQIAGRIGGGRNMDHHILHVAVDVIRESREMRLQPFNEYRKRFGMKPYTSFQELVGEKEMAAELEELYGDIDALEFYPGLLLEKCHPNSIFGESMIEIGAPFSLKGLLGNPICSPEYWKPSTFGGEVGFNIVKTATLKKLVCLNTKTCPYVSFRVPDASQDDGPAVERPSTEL

Cytochrome P450 2C9 = Cytochrome P450 2C9 (Homo sapiens, UniProt P11712); assay: Inhibition of CYP2C9 in human liver microsomes at 1 uM measured after 20 mins in presence of NADPH by LC/MS/MS analysis; format: ADME
Cytochrome P450 2C9, sequence (P11712 whole entry, canonical isoform): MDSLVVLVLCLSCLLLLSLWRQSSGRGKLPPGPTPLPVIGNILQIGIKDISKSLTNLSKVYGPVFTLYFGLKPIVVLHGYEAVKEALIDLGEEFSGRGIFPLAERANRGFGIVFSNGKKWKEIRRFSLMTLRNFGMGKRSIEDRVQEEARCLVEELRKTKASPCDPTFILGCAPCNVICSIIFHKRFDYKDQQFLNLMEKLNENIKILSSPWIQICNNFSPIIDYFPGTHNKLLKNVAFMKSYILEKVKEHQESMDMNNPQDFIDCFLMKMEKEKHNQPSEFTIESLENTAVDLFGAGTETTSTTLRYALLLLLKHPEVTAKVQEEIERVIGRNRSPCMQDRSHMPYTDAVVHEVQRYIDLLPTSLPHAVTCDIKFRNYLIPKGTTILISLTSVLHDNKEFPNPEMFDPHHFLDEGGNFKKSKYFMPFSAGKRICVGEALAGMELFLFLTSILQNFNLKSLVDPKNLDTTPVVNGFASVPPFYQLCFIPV
How it was run: (§3)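 CYP isoforms 1A2, 2D6, 3A4, 2C9 and 2C19 were tested at 1 and 10 µM. Results are % inhibition compared with a no-inhibitor control, run in triplicate.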

CYP2D6 = CYP2D6 (Homo sapiens, UniProt P10635); assay: Inhibition of CYP2D6 in human liver microsomes at 10 uM measured after 20 mins in presence of NADPH by LC/MS/MS analysis relative to control; format: ADME; settings: liver microsomes; how it was run: as §3
CYP2D6, sequence (P10635 whole entry): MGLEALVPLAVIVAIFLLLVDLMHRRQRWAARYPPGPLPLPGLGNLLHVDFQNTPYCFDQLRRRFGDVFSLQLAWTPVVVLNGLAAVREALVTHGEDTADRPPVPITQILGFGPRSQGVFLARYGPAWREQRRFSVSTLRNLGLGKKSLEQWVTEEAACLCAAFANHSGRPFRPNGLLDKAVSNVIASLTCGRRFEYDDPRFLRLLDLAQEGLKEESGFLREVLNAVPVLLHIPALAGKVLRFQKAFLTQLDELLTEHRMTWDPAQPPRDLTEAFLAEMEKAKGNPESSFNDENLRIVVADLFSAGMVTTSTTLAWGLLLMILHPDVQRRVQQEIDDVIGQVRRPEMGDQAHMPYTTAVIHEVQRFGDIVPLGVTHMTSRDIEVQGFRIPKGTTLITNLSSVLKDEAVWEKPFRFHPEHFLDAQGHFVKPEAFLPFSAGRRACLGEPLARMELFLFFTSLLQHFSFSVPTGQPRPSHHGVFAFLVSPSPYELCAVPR

[4] = target: T2, Prostaglandin G/H synthase 2 (Homo sapiens, UniProt P35354); assay: Inhibition of recombinant human N-terminal His-tagged COX2 expressed in baculovirus infected Sf21 insect cells assessed as decrease in PGE2 release using arachidonic acid as substrate preincubated for 15 mins followed by arachidonic acid addition measured after 5 mins
T2 sequence (P35354 whole entry): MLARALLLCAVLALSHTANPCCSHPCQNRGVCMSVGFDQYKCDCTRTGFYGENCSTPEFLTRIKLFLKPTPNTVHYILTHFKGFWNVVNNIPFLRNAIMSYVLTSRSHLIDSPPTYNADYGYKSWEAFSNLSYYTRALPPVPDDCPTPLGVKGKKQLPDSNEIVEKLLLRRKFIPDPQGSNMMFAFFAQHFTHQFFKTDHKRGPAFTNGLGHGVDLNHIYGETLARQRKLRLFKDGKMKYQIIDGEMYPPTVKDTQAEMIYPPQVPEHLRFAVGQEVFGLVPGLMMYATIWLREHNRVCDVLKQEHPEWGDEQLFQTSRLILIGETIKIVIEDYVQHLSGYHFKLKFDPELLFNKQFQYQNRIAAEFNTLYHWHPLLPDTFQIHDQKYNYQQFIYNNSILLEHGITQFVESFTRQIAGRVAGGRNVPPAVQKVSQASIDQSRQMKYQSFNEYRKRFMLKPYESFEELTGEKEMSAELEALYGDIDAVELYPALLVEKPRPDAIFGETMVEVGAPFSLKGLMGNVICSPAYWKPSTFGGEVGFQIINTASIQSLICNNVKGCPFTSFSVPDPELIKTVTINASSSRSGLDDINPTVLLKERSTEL

[5] = Metabolic stability in human liver microsomes assessed as parent compound remaining at 1 uM after 60 mins in presence of NADPH by LC/MS/MS analysis; format: ADME, microsome; settings: read-out: Stability; how it was run: as §2
CYP3A4 = CYP3A4 (Homo sapiens, UniProt P08684); assay: Inhibition of CYP3A4 in human liver microsomes at 10 uM measured after 20 mins in presence of NADPH by LC/MS/MS analysis relative to control; format: ADME; how it was run: as §3
CYP3A4, sequence (P08684 whole entry): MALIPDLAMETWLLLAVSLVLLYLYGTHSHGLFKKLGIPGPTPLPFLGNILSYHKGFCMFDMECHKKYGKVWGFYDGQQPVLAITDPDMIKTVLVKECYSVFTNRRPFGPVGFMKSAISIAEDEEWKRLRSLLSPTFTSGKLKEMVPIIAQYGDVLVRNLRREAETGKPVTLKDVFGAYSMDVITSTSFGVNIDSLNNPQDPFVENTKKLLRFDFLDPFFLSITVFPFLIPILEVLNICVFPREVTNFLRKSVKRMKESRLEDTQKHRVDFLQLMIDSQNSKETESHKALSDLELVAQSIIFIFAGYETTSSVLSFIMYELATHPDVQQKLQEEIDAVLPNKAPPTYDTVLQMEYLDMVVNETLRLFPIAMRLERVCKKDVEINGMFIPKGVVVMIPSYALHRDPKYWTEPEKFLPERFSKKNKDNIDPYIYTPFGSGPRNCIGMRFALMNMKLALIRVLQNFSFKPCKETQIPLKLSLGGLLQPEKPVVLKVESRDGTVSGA

Cytochrome P450 2C19 = Cytochrome P450 2C19 (Homo sapiens, UniProt P33261); assay: Inhibition of CYP2C19 in human liver microsomes at 1 uM measured after 40 mins in presence of NADPH by LC/MS/MS analysis; format: ADME; how it was run: as §3
Cytochrome P450 2C19, sequence (P33261 whole entry): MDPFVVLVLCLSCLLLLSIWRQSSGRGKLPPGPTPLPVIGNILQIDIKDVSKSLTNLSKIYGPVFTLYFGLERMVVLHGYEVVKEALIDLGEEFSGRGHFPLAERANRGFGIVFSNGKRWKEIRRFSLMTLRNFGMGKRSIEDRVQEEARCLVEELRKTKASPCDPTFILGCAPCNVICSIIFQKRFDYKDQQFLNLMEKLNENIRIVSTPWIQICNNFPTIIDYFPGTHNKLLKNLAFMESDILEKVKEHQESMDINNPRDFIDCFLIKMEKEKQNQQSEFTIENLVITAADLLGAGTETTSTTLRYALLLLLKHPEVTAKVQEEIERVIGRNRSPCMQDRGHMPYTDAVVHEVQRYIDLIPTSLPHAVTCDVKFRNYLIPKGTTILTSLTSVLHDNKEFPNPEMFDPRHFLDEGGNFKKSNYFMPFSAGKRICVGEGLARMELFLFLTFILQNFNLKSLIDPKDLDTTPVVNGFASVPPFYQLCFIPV

Cytochrome P450 1A2 = target: T3, Cytochrome P450 1A2 (Homo sapiens, UniProt P05177); assay: Inhibition of CYP1A2 in human liver microsomes at 1 uM measured after 20 mins in presence of NADPH by LC/MS/MS analysis; format: ADME; how it was run: as §3
T3 sequence (P05177 whole entry): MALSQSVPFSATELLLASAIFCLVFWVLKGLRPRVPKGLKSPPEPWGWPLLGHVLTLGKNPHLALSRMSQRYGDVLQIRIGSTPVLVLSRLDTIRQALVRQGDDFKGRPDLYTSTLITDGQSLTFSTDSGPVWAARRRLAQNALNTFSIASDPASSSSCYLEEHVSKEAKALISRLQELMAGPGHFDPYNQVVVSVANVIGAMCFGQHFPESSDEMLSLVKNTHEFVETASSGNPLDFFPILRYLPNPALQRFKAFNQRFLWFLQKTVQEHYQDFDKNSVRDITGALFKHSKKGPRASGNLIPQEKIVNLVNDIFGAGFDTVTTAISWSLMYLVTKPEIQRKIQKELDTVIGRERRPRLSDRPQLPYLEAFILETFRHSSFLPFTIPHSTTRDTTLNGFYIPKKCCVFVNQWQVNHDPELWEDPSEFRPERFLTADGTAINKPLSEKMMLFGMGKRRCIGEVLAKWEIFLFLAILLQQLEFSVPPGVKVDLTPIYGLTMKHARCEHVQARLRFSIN

COX2 [6] = target: T4, COX2 (Homo sapiens, UniProt P35354); assay: Inhibition of recombinant human N-terminal His-tagged COX2 expressed in baculovirus infected Sf21 insect cells assessed as decrease in PGE2 release at 1 uM using arachidonic acid as substrate preincubated for 15 mins followed by arachidonic acid addition measured after 5 mins relative to control; settings: probe arachidonic acid
T4 sequence (P35354 whole entry): T2 sequence (P35354 whole entry)

COX2 [7] = target: T4, COX2; assay: Inhibition of recombinant human N-terminal His-tagged COX2 expressed in baculovirus infected Sf21 insect cells assessed as decrease in PGE2 release at 10 uM using arachidonic acid as substrate preincubated for 15 mins followed by arachidonic acid addition measured after 5 mins relative to control; settings: probe arachidonic acid
[8] = target: T1, Prostaglandin E synthase (Homo sapiens); assay: Inhibition of recombinant human mPGES-1 expressed in CHO cells assessed as reduction in PGE2 formation at 10 uM using PGH2 a substrate preincubated for 10 mins followed by substrate addition measured after 1 min relative to control; format: cell-based; how it was run: as §1
CYP2C9 = CYP2C9 (Homo sapiens, UniProt P11712); assay: Inhibition of CYP2C9 in human liver microsomes at 10 uM measured after 20 mins in presence of NADPH by LC/MS/MS analysis relative to control; format: ADME; how it was run: as §3
CYP2C9, sequence (P11712 whole entry): as the sequence (P11712 whole entry, canonical isoform) above

Prostaglandin E synthase [9] = target: T5, Prostaglandin E synthase (Homo sapiens, UniProt O14684); assay: Inhibition of recombinant human mPGES-1 expressed in CHO cells assessed as reduction in PGE2 formation using PGH2 a substrate preincubated for 10 mins followed by substrate addition measured after 1 min; format: cell-based; how it was run: as §1
T5 sequence (O14684 whole entry): T1 sequence (whole entry)

Cytochrome P450 3A4 = Cytochrome P450 3A4 (Homo sapiens, UniProt P08684); assay: Inhibition of CYP3A4 in human liver microsomes at 1 uM measured after 20 mins in presence of NADPH by LC/MS/MS analysis; format: ADME; how it was run: as §3
Cytochrome P450 3A4, sequence (P08684 whole entry): as the sequence (P08684 whole entry) above

Prostaglandin E synthase [10] = target: T5, Prostaglandin E synthase; assay: Inhibition of mPGES-1 in human A549 cells assessed as decrease in IL1beta induced PGE2 release preincubated for 30 mins followed by IL-1beta addition after 16 to 20 hrs by HTRF method; format: cell-based
[11] = Metabolic stability in Guinea pig liver microsomes assessed as parent compound remaining at 1 uM after 60 mins in presence of NADPH by LC/MS/MS analysis; format: ADME, Cavia porcellus, microsome; settings: read-out: Stability; how it was run: as §2
Cytochrome P450 2D6 = Cytochrome P450 2D6 (Homo sapiens, UniProt P10635); assay: Inhibition of CYP2D6 in human liver microsomes at 1 uM measured after 20 mins in presence of NADPH by LC/MS/MS analysis; format: ADME; how it was run: as §3
Cytochrome P450 2D6, sequence (P10635 whole entry): as the sequence (P10635 whole entry) above

Cavia porcellus = assay: Analgesic activity in Dunkin Hartley guinea pig hyperalgesia pain model assessed as inhibition of LPS-induced thermal hyperalgesia at 10 mg/kg, po qd administered 1 hr prior to LPS stimulation measured after 4.5 hrs by plantar test relative to control; format: functional
How it was run: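 LPS was injected into the guinea pig plantar to induce thermal hyperalgesia, and compound was given orally. Response is expressed as % hyperalgesia, with a saline-injected naive group as 0% and the vehicle-treated LPS group as 100%. Values are mean ± SEM, n = 8 per dose group.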

inhibition [1] [%] | remaining at 1 h, 1 µM [2] [%] | IC50 [3] [µM] | inhibition (INH) (Cytochrome P450 2C9) | inhibition at 20 min, 10 µM (CYP2D6) [%] | IC50 [4] [µM] | remaining at 1 h, 1 µM [5] [%] | inhibition at 20 min, 10 µM (CYP3A4) [%] | inhibition (INH) (Cytochrome P450 2C19) | inhibition (INH) (Cytochrome P450 1A2) | inhibition at 5 min, 1 µM (COX2 [6]) [%] | inhibition at 5 min, 10 µM (COX2 [7]) [%] | inhibition [8] [%] | inhibition at 20 min, 10 µM (CYP2C9) [%] | IC50 (Prostaglandin E synthase [9]) [nM] | inhibition (INH) (Cytochrome P450 3A4) | IC50 (Prostaglandin E synthase [10]) [nM] | remaining at 1 h, 1 µM [11] [%] | inhibition (INH) (Cytochrome P450 2D6) | SMILES | inhibition in vivo at 10 mg/kg (Cavia porcellus) [%]
91.4 | 99 | 8.35 | Not Active | 56 | > 10 | 89 | 37 | Not Active | Not Active | 2.65 | 27.4 | 94.6 | 35 | 92.9 | Not Active | 616 | 93 | Not Active | CC1(C)Oc2cc(-c3cccc(C(F)(F)F)c3)ccc2-c2[nH]c(-c3c(F)cccc3Cl)nc21 | –
– | – | – | Not Active | 29 | – | 81 | 24 | Not Active | Not Active | – | – | – | 32 | 15.9 | Not Active | 298 | 100 | Not Active | CC1(C)Oc2cc(C#Cc3ccccc3C(F)(F)F)ccc2-c2nc(-c3c(C#N)cccc3C#N)[nH]c21 | –
– | – | – | – | – | – | – | – | – | – | – | – | – | – | – | – | – | – | – | O=C(O)Cc1ccccc1Nc1c(Cl)cccc1Cl [DICLOFENAC] | 80

— ChEMBL document CHEMBL4028818, “Tricyclic 4,4-dimethyl-3,4-dihydrochromeno[3,4-d]imidazole derivatives as microsomal prostaglandin E2 synthase-1 (mPGES-1) inhibitors: SAR and in vivo efficacy in hyperalgesia pain model” (Bioorg Med Chem Lett, 2017)
